Data on nine molecules can be found in PubChem BioAssay.

Experiment [1] in a line: hit retest on RPL19A-GFP reporter strain – cell-based, S. cerevisiae, flow cytometry, cherry picks, mother/daughter gates, confirmation (AID 2270;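 active means GFP response below 50% of the DMSO control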). To be noted: 3 h, at 10 µM, stronger effect = lower value, 100 = same GFP as DMSO wells. A general note: In flow cytometry, cells or beads pass a laser one at a time.
Experiment [2] can be described thus: yeast TOR pathway reporter LAP4-GFP change – cell-based, cherry picks, flow cytometry, mother/daughter gates, confirmation (AID 2271;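 active means GFP response above 150% of the DMSO control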;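 further: ratio of sample to DMSO plate mean so 100% equals DMSO level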). To be noted: S. cerevisiae LAP4-GFP strain, 3 h, at 10 µM, stronger effect = higher value, 100 means same as DMSO control. Put shortly: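 System – GFP-fusion yeast strain · Amount – 0.2 OD600 cells · Buffer or medium – SC growth medium · Dosing – single test-compound dose, 10 µM final · Schedule – 3 h treatment at 30 °C with rotation · Detection – GFP by flow cytometry · Read-out – per-gate (all, mother, daughter) GFP response vs DMSO · Benchmarks – positive rapamycin (400 ng/mL), negative DMSO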

Experiment [3] can be described thus: TOR pathway reporter MEP2-GFP, retest of hits – S. cerevisiae, flow cytometry GFP, cherry picks, confirmation (AID 2272;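 active means GFP response above 150% of the DMSO control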;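 further: ratio of well signal to plate DMSO mean so 100% equals DMSO level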). The following applies: S. cerevisiae MEP2-GFP strain, 3 h, at 10 µM, stronger effect = higher value.
Experiment [4] in a line: yeast AGP1-GFP fluorescence change, single-dose – cell-based, flow cytometry, S. cerevisiae, cherry picks, confirmation (AID 2273).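 Further: median GFP channel fluorescence over the whole cell population gate.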 The following applies: S. cerevisiae AGP1-GFP strain, 3 h, at 10 µM.
Experiment [5] in a line: TOR pathway CIT2 reporter hit retest – S. cerevisiae, GFP fusion, cherry picks, mother/daughter gates, confirmation (AID 2274). The following applies: S. cerevisiae CIT2-GFP strain, flow cytometry, 3 h, at 10 µM, stronger effect = higher value.
[6] abbreviates: measured here: daughter cell gate.
Setting [7] is: measured here: mother cell gate.
Setting [8] is: measured here: daughter cell gate response.
[9] abbreviates: measured here: mother cell gate response.

Each structure is given as a SMILES string. Calls of active or inactive are those of the source.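 How the source made its calls, unless noted: active means GFP response above 150% of the DMSO level; inconclusive means fewer than 70 events counted for a yeast strain; inactive means the rest.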

`CCOc1ccc(/C=C/C(=O)c2c(O)cc(C)oc2=O)cc1`: the GFP response vs DMSO in experiment [1] was 95.1% (inactive); in experiment [1] (setting [6]), 96.1%; in experiment [1] (setting [7]), 94.6%; in experiment [3], 106% (inactive). Besides, the GFP response relative to DMSO is 120% (inactive) in experiment [2], 113% in experiment [2] (setting [8]) and 126% in experiment [2] (setting [9]). Moreover, the GFP response, % of DMSO is 107% (inactive) in experiment [4], 93.1% (inactive) in experiment [5], 94% in experiment [5] (setting [6]) and 92.6% in experiment [5] (setting [7]).

`O=C(/C=C/c1ccccc1[N+](=O)[O-])c1ccccc1Br`: the GFP response vs DMSO in experiment [1] is 92.9% (inactive); in experiment [1] (setting [6]) it was 94.8%; in experiment [1] (setting [7]), 89.1%; in experiment [3], 101% (inactive). Further, the GFP response relative to DMSO in experiment [2] is 161% (active); in experiment [2] (setting [8]), 139%; in experiment [2] (setting [9]), 180%. The GFP response, % of DMSO in experiment [4] was 104% (inactive); in experiment [5], 90.9% (inactive); in experiment [5] (setting [6]), 95.2%; in experiment [5] (setting [7]) it was 82.8%.

In the case of `COc1ccc(OC(=O)c2cccc(S(=O)(=O)N3CCCC3)c2)cc1`, the GFP response vs DMSO in experiment [1] was 96.6% (inactive); in experiment [1] (setting [6]) it was 95.4%; in experiment [1] (setting [7]) it was 96.1%; in experiment [3] it was 105% (inactive). Besides, the GFP response relative to DMSO in experiment [2] is 90.2% (inactive); in experiment [2] (setting [8]), 91.2%; in experiment [2] (setting [9]) it was 89.7%. Moreover, the GFP response, % of DMSO in experiment [4] is 96.4% (inactive); in experiment [5], 103% (inactive); in experiment [5] (setting [6]), 103%; in experiment [5] (setting [7]), 101%.

For `CCc1cc(=O)oc2c(CN3CCCC3)c(O)c(Cl)cc12`, the GFP response vs DMSO in experiment [1] was 97.6% (inactive); in experiment [1] (setting [6]), 101%; in experiment [1] (setting [7]), 95.8%; in experiment [3], 110% (inactive). Moreover, the GFP response relative to DMSO in experiment [2] was 104% (inactive); in experiment [2] (setting [8]), 105%; in experiment [2] (setting [9]), 100%. Also, the GFP response, % of DMSO in experiment [4] was 98.4% (inactive); in experiment [5] it was 107% (inactive); in experiment [5] (setting [6]) it was 105%; in experiment [5] (setting [7]) it was 102%.

Turning to `Cc1oc2c(CN3CCCC(C)C3)c(O)ccc2c(=O)c1-c1ccccc1` (centres undefined), the GFP response vs DMSO in experiment [1] is 102% (inactive); in experiment [1] (setting [6]), 102%; in experiment [1] (setting [7]), 104%; in experiment [3], 141% (inactive). In addition, the GFP response relative to DMSO is 143% (inactive) in experiment [2], 151% in experiment [2] (setting [8]) and 141% in experiment [2] (setting [9]). Further, the GFP response, % of DMSO is 107% (inactive) in experiment [4], 147% (inactive) in experiment [5], 152% in experiment [5] (setting [6]) and 143% in experiment [5] (setting [7]).

With `CN1CC(=O)NC1=NC(=O)C12CC3CC(CC(C3)C1)C2`, the GFP response vs DMSO in experiment [1] was 95% (inactive); in experiment [1] (setting [6]) it was 93.9%; in experiment [1] (setting [7]) it was 96%; in experiment [3], 97.5% (inactive). Besides, the figures for the GFP response relative to DMSO in experiment [2], in experiment [2] (setting [8]) and in experiment [2] (setting [9]) were 102% (inactive), 97.9% and 103%, respectively. The GFP response, % of DMSO in experiment [4] is 92.3% (inactive); in experiment [5], 93.5% (inactive); in experiment [5] (setting [6]), 94.6%; in experiment [5] (setting [7]), 92.1%.

For the molecule `CC1=C(C)/C(=N\OS(=O)(=O)c2ccccc2)C=CC1=O`, the GFP response vs DMSO in experiment [1] was 99.1% (inactive); in experiment [1] (setting [6]), 98.8%; in experiment [1] (setting [7]) it was 91.2%; in experiment [3], 112% (inactive). The GFP response relative to DMSO in experiment [2] is 250% (active); in experiment [2] (setting [8]) it was 196%; in experiment [2] (setting [9]), 236%. Further, the GFP response, % of DMSO is 93.4% (inactive) in experiment [4], 105% (inactive) in experiment [5], 111% in experiment [5] (setting [6]) and 95.6% in experiment [5] (setting [7]).

Regarding `O=C1C(Cl)=C(Nc2ccccc2O)C(=O)N1c1ccccc1`, the GFP response vs DMSO is 97.4% (inactive) in experiment [1], 98% in experiment [1] (setting [6]), 97.1% in experiment [1] (setting [7]) and 104% (inactive) in experiment [3]. Besides, the GFP response relative to DMSO in experiment [2] was 112% (inactive); in experiment [2] (setting [8]) it was 108%; in experiment [2] (setting [9]) it was 113%. Further, the GFP response, % of DMSO in experiment [4] was 103% (inactive); in experiment [5] it was 99.3% (inactive); in experiment [5] (setting [6]) it was 100%; in experiment [5] (setting [7]), 98%.

Turning to `O=C(COC(=O)c1n[nH]c2ccccc12)c1cccc(Br)c1`, the GFP response vs DMSO was 96.5% (inactive) in experiment [1], 95.6% in experiment [1] (setting [6]), 94.8% in experiment [1] (setting [7]) and 101% (inactive) in experiment [3]. Besides, the GFP response relative to DMSO was 101% (inactive) in experiment [2], 101% in experiment [2] (setting [8]) and 99.5% in experiment [2] (setting [9]). Besides, the GFP response, % of DMSO is 102% (inactive) in experiment [4], 100% (inactive) in experiment [5], 95.8% in experiment [5] (setting [6]) and 100% in experiment [5] (setting [7]).
